Measured values taken from ChEMBL document CHEMBL1133797, “Synthesis and structure--activity analysis of novel dihydropyridine derivatives to overcome multidrug resistance” (Bioorg Med Chem Lett, 2001).

How the values were obtained:
Mus musculus [1] = assay: Survival days of vincristine (0.1 mg/kg, ip) treated mice after 30 mg/kg, ip dose divided by survival days of mice treated by vincristine (0.1 mg/kg, ip) alone; type: functional; conditions: route intraperitoneal
Summary of the method: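 In P388 leukemia-bearing mice, the test agent was dosed at 30 mg/kg ip with vincristine 0.1 mg/kg ip. Survival time was recorded. The value (%) is the ratio of survival days under the combination to survival days under vincristine 0.1 mg/kg ip alone.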

KB 3-1 = assay: Resistance index determined as the ratio of IC50 of doxorubicin with compound (1 ug/mL) in KB VJ300 cells divided by the control tested in vitro; type: functional, Homo sapiens
Rattus norvegicus = species: Rattus norvegicus; assay: Calcium antagonistic activity determined by the inhibitory effect on high-potassium depolarization-induced contracture in isolated rat aorta.; type: functional
Mus musculus [2] = assay: Survival days of vincristine (0.1 mg/kg, ip) treated mice after 100 mg/kg, ip dose divided by survival days of mice treated by vincristine (0.1 mg/kg, ip) alone; type: functional; conditions: route intraperitoneal
Summary of the method: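 Mice bearing P388 leukemia cells were given vincristine 0.1 mg/kg ip together with the test agent at 100 mg/kg ip. Survival days were recorded. Antitumor activity (%) is survival days with the combination divided by survival days of mice given vincristine 0.1 mg/kg ip alone.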

SMILES | Activity (Mus musculus [1]) [%] | Resistance index (KB 3-1) | IC50 (Rattus norvegicus) [µM] | Activity (Mus musculus [2]) [%]
CCCCCC1C(C(=O)OCCCc2cccnc2)=C(C)N=C(C)/C1=C(/O)OCCCN1CCN(C(c2ccccc2)c2ccccc2)CC1 (stereo unspecified) | 143 | 1.1 | 175 | 
CCCCCC1C(C(=O)OCCCc2ccccn2)=C(C)N=C(C)/C1=C(/O)OCCCN1CCN(C(c2ccccc2)c2ccccc2)CC1 (stereo unspecified) |  | 1.7 |  | 120
CCCCCC1C(C(=O)OCCCc2cccnc2)=C(C)N=C(C)/C1=C(/O)OCCCc1cccnc1 (stereo unspecified) |  | 2 | 46 | 161
COC(=O)C1=C(C)NC(C)=C(C(=O)OCCN(C)Cc2ccccc2)C1c1cccc([N+](=O)[O-])c1 (stereo unspecified) [NICARDIPINE] |  |  | 1.4 | 
CC1=NC(C)=C(C(=O)OCc2ccncc2)C(C2=C(C)SCCS2)/C1=C(\O)OCc1ccncc1 (stereo unspecified) |  |  | 8.7 | 
CCCCCC1C(C(=O)OCCCN2CCN(Cc3ccccc3)CC2)=C(C)N=C(C)/C1=C(/O)OCCCN1CCN(Cc2ccccc2)CC1 (stereo unspecified) |  | 1.1 | 230 | 127
CCCCCC1C(C(=O)OCCCc2cccnc2)=C(C)N=C(C)/C1=C(/O)OCCCN1CCN(Cc2ccccc2)CC1 (stereo unspecified) |  | 1 | 33 | 150
CCCCCC1C(C(=O)OCCN(C)Cc2ccccc2)=C(C)N=C(C)/C1=C(/O)OCCN(C)Cc1ccccc1 (stereo unspecified) |  | 3.9 | 115 | 128
CCCCCC1C(C(=O)OCCc2ccc(N(C)C)cc2)=C(C)N=C(C)/C1=C(/O)OCCc1ccc(N(C)C)cc1 (stereo unspecified) |  | 11.2 |  | 
CCCCCC1C(C(=O)OCCCc2ccncc2)=C(C)N=C(C)/C1=C(/O)OCCCN1CCN(C(c2ccccc2)c2ccccc2)CC1 (stereo unspecified) |  | 1 |  | 
CCCCCC1C(C(=O)OCCCc2ccccc2)=C(C)N=C(C)/C1=C(/O)OCCCc1ccccc1 (stereo unspecified) |  | 22.7 |  | 
CCCCCC1C(C(=O)OCCN(C)Cc2ccccc2)=C(C)N=C(C)/C1=C(/O)OCCCc1cccnc1 (stereo unspecified) |  | 1.4 | 135 | 144
CCCCCC1C(C(=O)OCCc2ccc(N(C)C)cc2)=C(C)N=C(C)/C1=C(/O)OCCCc1cccnc1 (stereo unspecified) |  | 1.8 | 45 | 125
CCCCCC1C(C(=O)OCCc2ccc(N(C)C)cc2)=C(C)N=C(C)/C1=C(/O)OCCCN1CCN(C(c2ccccc2)c2ccccc2)CC1 (stereo unspecified) |  | 23.5 |  | 
CCCCCC1C(C(=O)O/C=C/Cc2cccnc2)=C(C)N=C(C)/C1=C(/O)O/C=C/Cc1cccnc1 (stereo unspecified) |  | 1.8 |  | 89
